Source: ChEMBL document CHEMBL3792300, “Tuning Side Arm Electronics in Unsymmetrical Cyclotriazadisulfonamide (CADA) Endoplasmic Reticulum (ER) Translocation Inhibitors to Improve their Human Cluster of Differentiation 4 (CD4) Receptor Down-Modulating Potencies” (J Med Chem, 2016)

Legend:
[1] = Binding affinity to human CD4 signal peptide expressed in CHO cells assessed as down-modulation of YFP-fused CD4 expression after 24 hrs by flow cytometric analysis; type: cell-based
Method in brief: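 CHO cells stably expressing human CD4 fused C-terminally to YFP, treated 24 h at 37 °C with 1:5 serial dilutions. Washed, fixed in 1% formaldehyde, flow cytometry with 488 nm excitation and YFP in FL-1. YFP median fluorescence as % of untreated cells after subtracting non-transfected background. IC50 = 50% decrease; mean ± SD, n ≥ 3.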

[2] = system: Human immunodeficiency virus 1; assay: Antiviral activity against CXCR4 using HIV-1 NL4.3 infected in human MT4 cells assessed as reduction of viral replication preincubated for 15 mins with cells followed by viral infection measured after 4 days by MTS/PES method; type: functional, organism-based; conditions: Human immunodeficiency virus 1, NL4.3, MT4
Method in brief: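 MT-4 T cells at 3.75×10⁵ cells/mL in RPMI 1640 with 10% FBS and 2 mM L-glutamine, exposed to compounds for 15 min, then infected with HIV-1 NL4.3 (30 pg/well) at 37 °C. After 4 days, viability by MTS/PES absorbance at 490 and 700 nm, used to derive IC50 for viral replication. Mean ± SD, n = 2 or 3.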

MT4 = assay: Cytotoxicity against human MT4 cells after 48 hrs by MTS/PES method; type: cell-based; conditions: mt4, 48 h
Method in brief: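 MT-4 cells at 10⁴ per well in DMEM with 10% FBS and 10 mM HEPES, incubated with compounds 48 h at 37 °C. Viability by MTS/PES; CC50 taken as the concentration reducing viability by 50%.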

SMILES	IC50 [1] [µM]	pIC50 [1]	IC50 [2] [µM]	CC50 (MT4) [µM]
C=C1CN(S(=O)(=O)c2ccc(C)cc2)CCCN(Cc2ccccc2)CCCN(S(=O)(=O)c2ccc(F)cc2)C1.Cl	0.92	6.04	4.66	> 150
C=C1CN(S(=O)(=O)c2ccc(C)cc2)CCCN(CC2CCCCC2)CCCN(S(=O)(=O)c2ccc(OCCCN)cc2)C1	> 50			11.6
C=C1CN(S(=O)(=O)c2ccc(C)cc2)CCCN(Cc2ccccc2)CCCN(S(=O)(=O)c2ccc(OC(F)(F)F)cc2)C1.Cl	1.2	5.92	3.26	> 150
C=C1CN(S(=O)(=O)c2ccc(C)cc2)CCCN(Cc2ccccc2)CCCN(S(=O)(=O)N2CCOCC2)C1.Cl	1.08	5.97	8.99	> 150
C=C1CN(S(=O)(=O)c2ccc(C)cc2)CCCN(Cc2ccccc2)CCCN(S(=O)(=O)c2ccc(OC)cc2)C1.Cl	0.29	6.54	0.55	> 150
C=C1CN(S(=O)(=O)c2ccc(C)cc2)CCCN(Cc2ccccc2)CCCN(S(=O)(=O)c2ccc(N(C)C)cc2)C1.Cl	0.17	6.77	0.62	> 150
C=C1CN(S(=O)(=O)c2ccc(C)cc2)CCCN(CC2CCCCC2)CCCN(S(=O)(=O)c2ccc(O)cc2)C1	1.14			> 150
C=C1CN(C(=O)c2ccc(N)cc2)CCCN(Cc2ccccc2)CCCN(S(=O)(=O)c2ccc(C)cc2)C1	> 50		> 10	13.7
C=C1CN(S(=O)(=O)c2ccc(C)cc2)CCCN(Cc2ccccc2)CCCN(S(=O)(=O)c2ccc(OC)cc2OC)C1.Cl	1.35	5.87	7	> 150
C=C1CN(S(=O)(=O)c2ccc(C)cc2)CCCN(Cc2ccccc2)CCCN(S(=O)(=O)c2ccc3ccccc3c2)C1.Cl	0.55	6.26	1.35	> 150
C=C1CN(S(=O)(=O)c2ccc(C)cc2)CCCN(Cc2ccccc2)CCCN(S(=O)(=O)c2ccc(OC(=S)N(C)C)cc2)C1.Cl	6.28	5.2	> 50	106
C=C1CN(S(=O)(=O)c2ccc(C)cc2)CCCN(Cc2ccccc2)CCCN(S(=O)(=O)c2ccccc2[N+](=O)[O-])C1.Cl	0.7	6.15	27.7	> 150
C=C1CN(S(=O)(=O)c2ccc(C)cc2)CCCN(CC2CCCCC2)CCCN(S(=O)(=O)c2ccc(OCCCC)cc2)C1	1.1		1.95	13.2
C=C1CN(C(=O)c2ccccc2)CCCN(Cc2ccccc2)CCCN(S(=O)(=O)c2ccc(C)cc2)C1	7.32		> 10	15.8
C=C1CN(S(=O)(=O)c2ccc(C)cc2)CCCN(Cc2ccccc2)CCCN(S(=O)(=O)c2ccc(O)cc2)C1.Cl	3.58	5.45	2.84	13.6
C=C1CN(C(=O)c2ccc(OC)cc2)CCCN(Cc2ccccc2)CCCN(S(=O)(=O)c2ccc(C)cc2)C1	4.22		3.86	23.6
C=C1CN(S(=O)(=O)c2ccc(C)cc2)CCCN(Cc2ccccc2)CCCN(S(=O)(=O)c2ccc(SC)cc2)C1.Cl	0.23	6.64	1.44	> 150
C=C1CN(S(=O)(=O)c2ccc(C)cc2)CCCN(Cc2ccccc2)CCCN(S(=O)(=O)N(C)C)C1	1.58		12.8	> 150
C=C1CN(S(=O)(=O)c2ccc(C)cc2)CCCN(CC2CCCCC2)CCCN(S(=O)(=O)c2ccc(OCCCN3C(=O)c4ccccc4C3=O)cc2)C1	0.75			32.2

SMILES	IC50 [1] [µM]	pIC50 [1]	IC50 [2] [µM]	CC50 (MT4) [µM]
C=C1CN(S(=O)(=O)c2ccc(C)cc2)CCCN(CC2CCCCC2)CCCN(S(=O)(=O)c2ccc(N3CCOCC3)cc2)C1	0.13		0.36	> 150
C=C1CN(S(=O)(=O)c2ccc(C)cc2)CCCN(Cc2ccccc2)CCCN(S(=O)(=O)c2ccccc2N)C1.Cl	2.12	5.66	6.93	70.3
C=C1CN(S(=O)(=O)c2ccc(C)cc2)CCCN(CC2CCCCC2)CCCN(S(=O)(=O)c2ccc(OC)cc2)C1	0.15		0.49	99
C=C1CN(S(=O)(=O)c2ccccc2)CCCN(Cc2ccccc2)CCCN(S(=O)(=O)c2ccc(C)cc2)C1.Cl	1.46	5.84	> 50	> 150
C=C1CN(S(=O)(=O)c2ccc(C)cc2)CCCN(Cc2ccccc2)CCCN(S(=O)(=O)c2ccc(OC)c(OC)c2)C1.Cl	0.31	6.51	0.86	> 150
C=C1CN(S(=O)(=O)c2ccc(C)cc2)CCCN(CC2CCCCC2)CCCN(S(=O)(=O)c2ccc(N(C)C)cc2)C1	0.063		0.18	44
C=C1CN(S(=O)(=O)c2ccc(C)cc2)CCCN(Cc2ccccc2)CCCN(S(=O)(=O)c2cccc([N+](=O)[O-])c2)C1.Cl	2.02	5.69	> 50	> 150
C=C1CN(S(=O)(=O)c2ccc(C)cc2)CCCN(Cc2ccccc2)CCCN(S(=O)(=O)c2ccc(C)cc2)C1		6.4		
C=C1CN(S(=O)(=O)c2ccc(C)cc2)CCCN(Cc2ccccc2)CCCN(S(=O)(=O)c2ccc3c(c2)OCO3)C1.Cl	1.06	5.97	14.2	> 150
C=C1CN(S(=O)(=O)c2ccc(C)cc2)CCCN(Cc2ccccc2)CCCN(S(=O)(=O)c2ccc(N)cc2)C1.Cl	2.42	5.62	7.72	63.4
C=C1CN(S(=O)(=O)c2ccc(C)cc2)CCCN(CC2CCCCC2)CCCN(S(=O)(=O)c2ccc(OCC)cc2)C1	0.19		0.62	19.6
C=C1CN(C(=O)c2ccc(C)cc2)CCCN(Cc2ccccc2)CCCN(S(=O)(=O)c2ccc(C)cc2)C1	3.78		3.95	19.9
C=C1CN(S(=O)(=O)c2ccc(C)cc2)CCCN(Cc2ccccc2)CCCN(S(=O)(=O)c2cccc(N(C)C)c2)C1.Cl	0.79	6.1	> 50	> 150
C=C1CN(S(=O)(=O)c2ccc(C)cc2)CCCN(Cc2ccccc2)CCCN(S(=O)(=O)c2ccc([N+](=O)[O-])cc2)C1.Cl	5.25	5.28	35.9	> 150
C=C1CN(S(=O)(=O)c2ccc(C)cc2)CCCN(Cc2ccccc2)CCCN(S(=O)(=O)c2cccc(N)c2)C1.Cl	1.02	5.99	6.22	> 150
C#CCOc1ccc(S(=O)(=O)N2CCCN(Cc3ccccc3)CCCN(S(=O)(=O)c3ccc(C)cc3)CC(=C)C2)cc1.Cl	0.46	6.34	0.55	> 150
C=C1CN(S(=O)(=O)c2ccc(C)cc2)CCCN(Cc2ccccc2)CCCN(S(=O)(=O)c2ccn(C)c2)C1.Cl	3.17	5.5	> 50	> 150
C=C1CN(S(=O)(=O)c2ccc(C)cc2)CCCN(CC2CCCCC2)CCCN(S(=O)(=O)c2ccc(-n3cccc3)cc2)C1	0.18		1.25	48
C=C1CN(S(=O)(=O)c2ccc(C)cc2)CCCN(CC2CCCCC2)CCCN(S(=O)(=O)c2ccc(N)cc2)C1	1		> 10	10.6
